Data from article PMC6099444 (Journal of Clinical Pharmacology, 2018).
Entries after “also recorded” stand apart in the source; their conditions may differ.

Key:
Assay type in all cases: in vivo, human
[1] = Plasma pharmacokinetics, phase 1b multiple-dose drug-drug interaction study; conditions: for plasma exposure on coadministration, result in words: verinurad: with allopurinol 300 mg, colchicine: with verinurad 10 mg
How it was run: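 Adult males with gout were randomized 1:1 to two sequences. They took a once-daily oral xanthine oxidase inhibitor 300 mg or urate reabsorption inhibitor 10 mg alone (days 1–7), both (days 8–14), then the other agent (days 15–21). Fasted overnight, no food 4 h postdose. Plasma was sampled days −1, 7, 14, 21 predose to 24 h. Parent and metabolite were measured by LC-MS/MS (methanol precipitation, isotope internal standards). Noncompartmental Tmax, Cmax, AUC0‐24; geometric LS mean ratio combo/alone.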

Urine pharmacokinetics = conditions: for Ae0‐24: urine; for Ae0‐24 / CLR0‐24: geometric LS mean (95% CI)
serum uric acid = test: Serum uric acid pharmacodynamics in adult male subjects with gout; conditions: verinurad 10 mg, allopurinol 300 mg, once daily for 7 days, alone or combined
How it was run: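 Adult males with gout received a once-daily oral xanthine oxidase inhibitor 300 mg, a urate reabsorption inhibitor 10 mg, or both for 7 days each in a randomized crossover sequence. Fasted overnight before sampling. Serum was drawn days 7, 14, 21 predose to 24 h postdose, with extra predose points day 1, and uric acid measured by a central lab. Read-out is maximum % change from time-matched day −1 baseline.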

urine uric acid = test: Urine uric acid pharmacodynamics; conditions: for CLUR, Mean (SD) / FEUA, Mean (SD) / AeUR, Change From Baseline (%) / CLUR, Change From Baseline (%) / FEUA, Change From Baseline (%) / AeUR, Mean (SD) / AeUR, %Change From Baseline / CLUR, %Change From Baseline / FEUA, %Change From Baseline: ALLO 300 mg or both; for AeUR, Change From Baseline (%) / CLUR, Change From Baseline (%) / FEUA, Change From Baseline (%) / AeUR, %Change From Baseline / CLUR, %Change From Baseline / FEUA, %Change From Baseline: mean (SD)
How it was run: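 Total-catch urine was collected days 1, 7, 8, 14, 21 in intervals from 0–1 to 22–24 h postdose. Water: 240 mL on waking and at 22 h, 160 mL frequently postdose. Uric acid and creatinine were assayed centrally. AeUR = concentration × volume; CLUR = AeUR/plasma urate AUC same interval; fractional excretion = (CLUR/CrCl) × 100; rate = AeUR/interval hours. % change uses time-matched day −1 baseline.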

[2] = VERU 10 mg + ALLO 300 mg compared with allopurinol alone
[3] = VERU 10 mg + ALLO 300 mg compared with allopurinol alone, plasma
[4] = treatment ALLO 300 mg once daily
[5] = treatment VERU 10 mg + ALLO 300 mg once daily
[6] = 0‐ to 12‐hour interval, VERU 10 mg
[7] = 0‐ to 12‐hour interval, multiple daily doses VERU 10 mg
[8] = 0‐ to 24‐hour interval, VERU 10 mg
[9] = 12‐ to 24‐hour interval, VERU 10 mg
[10] = VERU 10 mg + ALLO 300 mg compared with allopurinol alone, plasma, listed as oxypurinol
[11] = treatment VERU 10 mg once daily

| Structure (SMILES) | Ae0‐24 (Urine pharmacokinetics; [4]) | Ae0‐24 (Urine pharmacokinetics; [5]) | maximum decrease in serum urate (serum uric acid) | CLUR, Mean (SD) (urine uric acid; [6]) | FEUA, Mean (SD) (urine uric acid; [6]) | AeUR, Change From Baseline (%) (urine uric acid; [6]) | CLUR, Change From Baseline (%) (urine uric acid; [6]) | FEUA, Change From Baseline (%) (urine uric acid; [6]) | AeUR, Mean (SD) (urine uric acid; [7]) | AeUR, Mean (SD) (urine uric acid; [8]) | CLUR, Mean (SD) (urine uric acid; [8]) | FEUA, Mean (SD) (urine uric acid; [8]) | AeUR, %Change From Baseline (urine uric acid; [8]) | CLUR, %Change From Baseline (urine uric acid; [8]) | FEUA, %Change From Baseline (urine uric acid; [8]) | CLUR, Mean (SD) (urine uric acid; [9]) | FEUA, Mean (SD) (urine uric acid; [9]) | AeUR, Change From Baseline (%) (urine uric acid; [9]) | CLUR, Change From Baseline (%) (urine uric acid; [9]) | FEUA, Change From Baseline (%) (urine uric acid; [9]) | also measured |
| --- | --- | --- | --- | --- | --- | --- | --- | --- | --- | --- | --- | --- | --- | --- | --- | --- | --- | --- | --- | --- | --- |
| Oc1ncnc2[nH]ncc12 [Allopurinol, allopurinol] | 25.4 (22.1‐29.2) mg | 22.7 (19.2‐26.9) mg | 43% | 6.50 (1.18) mL/min | 4.06 (0.47) % | −46.8 (7.3) % | −6.0 (12.0) % | −9.7 (9.2) % | 231 (45) mg | 363 (73) mg | 5.00 (1.13) mL/min | 3.69 (0.59) % | −47.4 (7.6) % | −8.50 (14.8) % | −12.0 (12.2) % | 3.62 (1.30) mL/min | 3.19 (0.62) % | −45.4 (14.5) % | −9.4 (23.2) % | −7.6 (14.6) % | AUC on coadministration of verinurad, result in words [1, 2]: unaffected; also recorded: unaltered; increase in Cmax on coadministration of verinurad [1, 3]: 33%; Cmax ([1]; treatment ALLO 300 mg once daily, plasma, geometric LS mean (95% CI)): 1.13 (0.89‐1.43) μg/mL; decrease in 24 hr fractional excretion of urate compared with baseline (urine uric acid; 0-24 h, allopurinol 300 mg): 12.0%; decrease in CLUR compared with baseline (urine uric acid; 0-24 h, allopurinol 300 mg): 8.5%; decrease in 24‐hour AeUR compared with baseline (urine uric acid; 0-24 h, allopurinol 300 mg alone or with verinurad 10 mg): 47.4%; decrease in rate of uric acid excretion (urine uric acid; 2‐3 hour urine collection interval postdose, allopurinol 300 mg): 46%; maximum rate of uric acid excreted in urine compared with the maximum observed baseline rate (urine uric acid; highest mean rate, 2‐3 hour urine collection interval postdose (combination 2‐3 and 3‐4 hour), verinurad 10 mg, allopurinol 300 mg): −46% |
| COc1cc2c(c(OC)c1OC)-c1ccc(OC)c(=O)cc1[C@@H](NC(C)=O)CC2 [Colchicine, colchicine, reference compound] |  |  |  |  |  |  |  |  |  |  |  |  |  |  |  |  |  |  |  |  | plasma exposure on coadministration, result in words [1]: unaltered |
| O=c1[nH]c(=O)c2c[nH]nc2[nH]1 [Oxypurinol, oxypurinol] | 231 (216‐248) mg | 275 (262‐290) mg |  |  |  |  |  |  |  |  |  |  |  |  |  |  |  |  |  |  | decrease in AUC on coadministration of verinurad [1, 3]: 38%; decrease in Cmax on coadministration of verinurad [1, 3]: 32%; decrease in AUC on coadministration of verinurad [1, 10]: approximately 38%; decrease in Cmax on coadministration of verinurad [1, 10]: approximately 32%; Cmax ([1]; male, human, plasma, oral, 300 mg): 12800 ng/mL; increase in renal clearance on coadministration of verinurad (Urine pharmacokinetics; [2]): 93%; increase in urinary excretion on coadministration of verinurad (Urine pharmacokinetics; [2]): 19% |
| CC(C)(Sc1ccncc1-c1ccc(C#N)c2ccccc12)C(=O)O [Verinurad] |  | 67.2 (51.7‐87.4) μg | 51% | 16.3 (4.57) mL/min | 11.6 (3.77) % | 21.4 (23.3) % | 153 (77.0) % | 160 (96.6) % | 490 (71) mg | 739 (84) mg | 11.5 (2.74) mL/min | 9.19 (3.28) % | 9.9 (21.5) % | 122 (105) % | 77.4 (36.0) % | 6.74 (0.96) mL/min | 5.88 (1.78) % | 4.2 (48.0) % | 95.5 (148) % | 49.9 (21.9) % | plasma exposure on coadministration, result in words [1]: unaffected; CLR0‐24 (Urine pharmacokinetics; [5]): 9.75 (7.73‐12.3) mL/min; CLR0‐24 (Urine pharmacokinetics; [11]): 9.28 (7.43‐11.6) mL/min; Ae0‐24 (Urine pharmacokinetics; [11]): 66.8 (51.8‐86.1) μg; AeUR, Mean (SD) (urine uric acid; [9]): 250 (52) mg |
